According to ChEMBL document CHEMBL3739379, “Anti-Candida activity and cytotoxicity of a large library of new N-substituted-1,3-thiazolidin-4-one derivatives” (Eur J Med Chem, 2016):
In brackets after ≈: the same amount, converted by molar mass.

How the values were obtained:
Assay type in all cases: functional
Klebsiella oxytoca = assay: Antibacterial activity against Klebsiella oxytoca after 18 to 22 hrs by broth microdilution method
Summary of the method: (§1)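 Broth microdilution per NCCLS in Mueller-Hinton II broth; isolates subcultured for purity. Compounds dissolved in DMSO, serial dilutions 256 to 0.5 µg/mL; inoculum 10^5/mL. Controls: organism without compound, medium only. Incubation 18 to 22 h at 35 °C. MIC is the lowest concentration giving complete growth inhibition, read by unaided eye.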

Candida albicans = assay: Antifungal activity against Candida albicans clinical isolate after 24 hrs by sabouraud dextrose broth based microdilution method
Summary of the method: (§2)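 Clinical isolates identified by conventional methods and subcultured for purity. Broth microdilution per NCCLS in Sabouraud dextrose broth; compounds dissolved in DMSO and serially diluted; inoculum 10^3/mL. Controls: fungi without compound, medium only. Incubated 24 h at 37 °C. MIC is the lowest concentration with complete growth inhibition by unaided eye. Values are geometric means over isolates per species.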

[1] = system: Staphylococcus haemolyticus; assay: Antibacterial activity against Staphylococcus haemolyticus after 18 to 22 hrs by broth microdilution method; summary of the method: as §1
Pichia kudriavzevii = assay: Antifungal activity against Candida krusei clinical isolate after 24 hrs by sabouraud dextrose broth based microdilution method; summary of the method: as §2
Enterococcus faecalis = assay: Antibacterial activity against […] faecalis after 18 to 22 hrs by broth microdilution method; summary of the method: as §1
Staphylococcus aureus = assay: Antibacterial activity against Staphylococcus aureus after 18 to 22 hrs by broth microdilution method; summary of the method: as §1
Candida parapsilosis = assay: Antifungal activity against Candida parapsilosis clinical isolate after 24 hrs by sabouraud dextrose broth based microdilution method; conditions: Lodderomyces parapsilosis; summary of the method: as §2
Staphylococcus warneri = assay: Antibacterial activity against Staphylococcus warneri after 18 to 22 hrs by broth microdilution method; summary of the method: as §1
Nakaseomyces glabratus = assay: Antifungal activity against Candida glabrata clinical isolate after 24 hrs by sabouraud dextrose broth based microdilution method; summary of the method: as §2
Enterobacter sp. = assay: Antibacterial activity against Enterobacter sp. after 18 to 22 hrs by broth microdilution method; summary of the method: as §1
[Candida] sake = Antifungal activity against Candida sake clinical isolate after 24 hrs by sabouraud dextrose broth based microdilution method; conditions: Fermentozyma sake; summary of the method: as §2
Escherichia coli = assay: Antibacterial activity against Escherichia coli at after 18 to 22 hrs by broth microdilution method; summary of the method: as §1
Proteus mirabilis = assay: Antibacterial activity against Proteus mirabilis after 18 to 22 hrs by broth microdilution method; summary of the method: as §1
Candida tropicalis = assay: Antifungal activity against Candida tropicalis clinical isolate after 24 hrs by sabouraud dextrose broth based microdilution method; summary of the method: as §2

| Compound | MIC (Klebsiella oxytoca) [mg/L] | MIC (Candida albicans) [mg/L] | MIC [1] [mg/L] | MIC (Pichia kudriavzevii) [mg/L] | MIC (Enterococcus faecalis) [mg/L] | MIC (Staphylococcus aureus) [mg/L] | MIC (Candida parapsilosis) [mg/L] | MIC (Staphylococcus warneri) [mg/L] | MIC (Nakaseomyces glabratus) [mg/L] | MIC (Enterobacter sp.) [mg/L] | MIC ([Candida] sake) [mg/L] | MIC (Escherichia coli) [mg/L] | MIC (Proteus mirabilis) [mg/L] | MIC (Candida tropicalis) [mg/L] |
| --- | --- | --- | --- | --- | --- | --- | --- | --- | --- | --- | --- | --- | --- | --- |
| O=C1CS/C(=N\N=C\c2cccnc2)N1Cc1cccc2ccccc12 | > 256 | 4 (≈ 11.1 µM) | > 256 | 32 (≈ 88.8 µM) | > 256 | > 256 | 32 (≈ 88.8 µM) | > 256 | 8 (≈ 22.2 µM) | > 256 | 32 (≈ 88.8 µM) | > 256 | > 256 | 8 (≈ 22.2 µM) |
| O=C1CS/C(=N\N=C\c2cccnc2)N1Cc1ccc([N+](=O)[O-])cc1 | > 256 | 256 (≈ 720 µM) | > 256 | 128 (≈ 360 µM) | > 256 | > 256 | 32 (≈ 90 µM) | > 256 | 32 (≈ 90 µM) | > 256 | 32 (≈ 90 µM) | > 256 | > 256 | 256 (≈ 720 µM) |
| C/C(=N\N=C1/SCC(=O)N1CN1C(=O)c2ccccc2C1=O)c1cccs1 | > 256 | 4 (≈ 10 µM) | > 256 | 4 (≈ 10 µM) | > 256 | > 256 | 4 (≈ 10 µM) | > 256 | 32 (≈ 80.3 µM) | > 256 | 8 (≈ 20.1 µM) | > 256 | > 256 | 2 (≈ 5.02 µM) |
| O=C1CS/C(=N\N=C2CCCCC2)N1Cc1cccc2ccccc12 | > 256 | 2 (≈ 5.69 µM) | > 256 | 16 (≈ 45.5 µM) | > 256 | > 256 | 8 (≈ 22.8 µM) | > 256 | 32 (≈ 91 µM) | > 256 | 32 (≈ 91 µM) | > 256 | > 256 | 8 (≈ 22.8 µM) |
| C/C(=N\N=C1/SCC(=O)N1CN1C(=O)c2ccccc2C1=O)c1ccccc1 | > 256 | 2 (≈ 5.1 µM) | > 256 | 8 (≈ 20.4 µM) | > 256 | > 256 | 8 (≈ 20.4 µM) | > 256 | 8 (≈ 20.4 µM) | > 256 | 8 (≈ 20.4 µM) | > 256 | > 256 | 8 (≈ 20.4 µM) |
| CC1CCC/C1=N\N=C1/SCC(=O)N1Cc1ccc([N+](=O)[O-])cc1 (stereo not given) | > 256 | 4 (≈ 11.5 µM) | > 256 | 2 (≈ 5.77 µM) | > 256 | > 256 | 8 (≈ 23.1 µM) | > 256 | 16 (≈ 46.2 µM) | > 256 | 2 (≈ 5.77 µM) | > 256 | > 256 | 2 (≈ 5.77 µM) |
| C/C(=N\N=C1/SCC(=O)N1Cc1cccc2ccccc12)c1ccccn1 | > 256 | 2 (≈ 5.34 µM) | > 256 | 2 (≈ 5.34 µM) | > 256 | > 256 | 2 (≈ 5.34 µM) | > 256 | 2 (≈ 5.34 µM) | > 256 | 2 (≈ 5.34 µM) | > 256 | > 256 | 2 (≈ 5.34 µM) |
| CC1CC/C(=N\N=C2/SCC(=O)N2Cc2ccc([N+](=O)[O-])cc2)C1 (stereo not given) | > 256 | 2 (≈ 5.77 µM) | > 256 | 256 (≈ 739 µM) | > 256 | > 256 | 64 (≈ 185 µM) | > 256 | 16 (≈ 46.2 µM) | > 256 | 256 (≈ 739 µM) | > 256 | > 256 | 128 (≈ 370 µM) |
| C/C(=N\N=C1/SCC(=O)N1Cc1cccc2ccccc12)c1ccco1 | > 256 | 32 (≈ 88 µM) | > 256 | 4 (≈ 11 µM) | > 256 | > 256 | 4 (≈ 11 µM) | > 256 | 32 (≈ 88 µM) | > 256 | 4 (≈ 11 µM) | > 256 | > 256 | 128 (≈ 352 µM) |
| CC1CCCC/C1=N\N=C1/SCC(=O)N1CN1C(=O)c2ccccc2C1=O (stereo not given) | > 256 | 4 (≈ 10.4 µM) | > 256 | 16 (≈ 41.6 µM) | > 256 | > 256 | 16 (≈ 41.6 µM) | > 256 | 8 (≈ 20.8 µM) | > 256 | 2 (≈ 5.2 µM) | > 256 | > 256 | 2 (≈ 5.2 µM) |
| C/C(=N\N=C1/SCC(=O)N1CN1C(=O)c2ccccc2C1=O)C1CCCCC1 | > 256 | 256 (≈ 642 µM) | > 256 | 16 (≈ 40.2 µM) | > 256 | > 256 | 16 (≈ 40.2 µM) | > 256 | 16 (≈ 40.2 µM) | > 256 | 16 (≈ 40.2 µM) | > 256 | > 256 | 256 (≈ 642 µM) |
| CC/C(C)=N/N=C1\SCC(=O)N1Cc1ccc([N+](=O)[O-])cc1 | > 256 | 2 (≈ 6.24 µM) | > 256 | 2 (≈ 6.24 µM) | > 256 | > 256 | 2 (≈ 6.24 µM) | > 256 | 2 (≈ 6.24 µM) | > 256 | 8 (≈ 25 µM) | > 256 | > 256 | 128 (≈ 400 µM) |
| O=C1CS/C(=N\N=C2CCCCCCC2)N1Cc1cccc2ccccc12 | > 256 | 4 (≈ 10.5 µM) | > 256 | 4 (≈ 10.5 µM) | > 256 | > 256 | 4 (≈ 10.5 µM) | > 256 | 32 (≈ 84.3 µM) | > 256 | 4 (≈ 10.5 µM) | > 256 | > 256 | 8 (≈ 21.1 µM) |
| O=C1c2ccccc2C(=O)N1CN1C(=O)CS/C1=N\N=C\c1ccco1 | > 256 | 2 (≈ 5.43 µM) | > 256 | 4 (≈ 10.9 µM) | > 256 | > 256 | 2 (≈ 5.43 µM) | > 256 | 8 (≈ 21.7 µM) | > 256 | 2 (≈ 5.43 µM) | > 256 | > 256 | 8 (≈ 21.7 µM) |
| CCC(CC)=N/N=C1\SCC(=O)N1CN1C(=O)c2ccccc2C1=O | > 256 | 2 (≈ 5.58 µM) | > 256 | 8 (≈ 22.3 µM) | > 256 | > 256 | 8 (≈ 22.3 µM) | > 256 | 8 (≈ 22.3 µM) | > 256 | 8 (≈ 22.3 µM) | > 256 | > 256 | 8 (≈ 22.3 µM) |
